Common to all, as to format: functional
In assay [1] the test system is Wickerhamomyces anomalus. The assay is described as follows: Antimicrobial susceptibility of Pichia anomala from nosocomial fungemia patient assessed as percent susceptible isolates at 0.015 ug/ml by EUCAST method. Summed up: (§1)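 EUCAST broth microdilution on the same 58 P. anomala isolates (52 bloodstream isolates from Brazil, Argentina and Spain; 6 from USA). MICs were read spectrophotometrically at 530 nm after 24 h incubation. Endpoints were complete or nearly complete (≥95%) inhibition for amphotericin B, and ≥50% inhibition for azoles and caspofungin, relative to drug-free control. Isolates were tallied as cumulative % per MIC.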

For assay [2], the system named is Wickerhamomyces anomalus. The assay is described as follows: Antimicrobial susceptibility of Pichia anomala from nosocomial fungemia patient assessed as percent susceptible isolates at 0.015 ug/ml by CLSI method. The method in brief:
(§2)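 CLSI broth microdilution on 58 P. anomala isolates: 52 unrelated bloodstream isolates (36 Brazil, 13 Argentina, 3 Spain) and 6 from unknown clinical specimens (USA). Fluconazole was tested at 0.12–64 µg/ml. MICs were read spectrophotometrically at 530 nm after 48 h. Endpoints were ≥95% inhibition vs drug-free control for amphotericin B, and ≥50% for azoles and caspofungin. Results are given as cumulative % of isolates at each MIC.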

The subject of assay [3] is Wickerhamomyces anomalus. The assay is described as follows: Antimicrobial susceptibility of Pichia anomala from nosocomial fungemia patient assessed as percent susceptible isolates at 0.5 ug/ml by EUCAST method. The method in brief:
as §1

Assay [4] has as its system Wickerhamomyces anomalus. The assay is described as follows: Antimicrobial susceptibility of Pichia anomala from nosocomial fungemia patient assessed as percent susceptible isolates at 0.25 ug/ml by EUCAST method. Summed up:
(§3)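 58 P. anomala isolates (52 unrelated bloodstream isolates from Brazil, Argentina and Spain; 6 from unknown US clinical specimens). EUCAST broth microdilution, 24 h incubation, spectrophotometric reading at 530 nm. The MIC endpoint was ≥95% inhibition versus the drug-free control for the polyene and ≥50% for azoles and the echinocandin. Cumulative % of isolates inhibited at each MIC was recorded.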

The subject of assay [5] is Wickerhamomyces anomalus. The assay is described as follows: Antimicrobial susceptibility of Pichia anomala from nosocomial fungemia patient assessed as percent susceptible isolates by CLSI method. Summed up:
(§4)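 58 P. anomala isolates (52 unrelated bloodstream isolates from Brazil, Argentina and Spain; 6 from unknown US clinical specimens). CLSI broth microdilution, 48 h incubation, read at 530 nm. The MIC endpoint was ≥95% inhibition versus the drug-free well for the polyene and ≥50% for azoles and the echinocandin. Cumulative % of isolates inhibited at each MIC was recorded, with susceptibility assigned by CLSI interpretive criteria.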

The subject of assay [6] is Wickerhamomyces anomalus. The assay is described as follows: Antimicrobial susceptibility of Pichia anomala from nosocomial fungemia patient assessed as percent susceptible isolates at 0.12 ug/ml by EUCAST method. The method in brief: as §1
Assay [7] has as its system Wickerhamomyces anomalus. The assay is described as follows: Antimicrobial susceptibility of Pichia anomala from nosocomial fungemia patient assessed as percent susceptible isolates by EUCAST method. The method in brief:
as §1

Assay [8] concerns Wickerhamomyces anomalus. The assay is described as follows: Antimicrobial susceptibility of Pichia anomala from nosocomial fungemia patient assessed as percent susceptible isolates at 0.5 ug/ml by CLSI method. The method in brief: as §4
Assay [9] deals with Wickerhamomyces anomalus. The assay is described as follows: Antimicrobial susceptibility of Pichia anomala from nosocomial fungemia patient assessed as percent susceptible isolates at 0.12 ug/ml by CLSI method. The method in brief: as §4
In assay [10] the test system is Wickerhamomyces anomalus. The assay is described as follows: Antimicrobial susceptibility of Pichia anomala from nosocomial fungemia patient assessed as percent susceptible isolates at 1 ug/ml by CLSI method. Summed up: as §2
For assay [11], the system named is Wickerhamomyces anomalus. The assay is described as follows: Antimicrobial susceptibility of Pichia anomala from nosocomial fungemia patient assessed as percent susceptible isolates at 0.03 ug/ml by EUCAST method. Summed up: as §1
Assay [12] deals with Wickerhamomyces anomalus. The assay is described as follows: Antimicrobial susceptibility of Pichia anomala from nosocomial fungemia patient assessed as percent susceptible isolates at 1 ug/ml by EUCAST method. The method in brief: as §1
For assay [13], the system named is Wickerhamomyces anomalus. The assay is described as follows: Antimicrobial susceptibility of Pichia anomala from nosocomial fungemia patient assessed as percent susceptible isolates at 0.06 ug/ml by CLSI method. Summed up:
as §2

Assay [14] relates to Wickerhamomyces anomalus. The assay is described as follows: Antimicrobial susceptibility of Pichia anomala from nosocomial fungemia patient assessed as percent susceptible isolates at 0.25 ug/ml by CLSI method. Summed up:
as §2

Assay [15] relates to Wickerhamomyces anomalus. The assay is described as follows: Antimicrobial susceptibility of Pichia anomala from nosocomial fungemia patient assessed as percent susceptible isolates at 0.03 ug/ml by CLSI method. The method in brief:
as §2

For assay [16], the system named is Wickerhamomyces anomalus. The assay is described as follows: Antimicrobial susceptibility of Pichia anomala from nosocomial fungemia patient assessed as percent susceptible isolates at 0.06 ug/ml by EUCAST method. Summed up:
as §1

Assay [17] relates to Wickerhamomyces anomalus. The assay is described as follows: Antimicrobial susceptibility of Pichia anomala from nosocomial fungemia patient assessed as percent susceptible isolates at 2 ug/ml by EUCAST method. The method in brief:
as §3

Assay [18] deals with Wickerhamomyces anomalus. The assay is described as follows: Antimicrobial susceptibility of Pichia anomala from nosocomial fungemia patient assessed as percent susceptible isolates at 16 ug/ml by CLSI method. The method in brief: as §4
For assay [19], the system named is Wickerhamomyces anomalus. The assay is described as follows: Antimicrobial susceptibility of Pichia anomala from nosocomial fungemia patient assessed as percent susceptible isolates at 4 ug/ml by EUCAST method. Summed up: as §3
Assay [20] has as its system Wickerhamomyces anomalus. The assay is described as follows: Antimicrobial susceptibility of Pichia anomala from nosocomial fungemia patient assessed as percent susceptible isolates at 4 ug/ml by CLSI method. The method in brief: as §4
In assay [21] the test system is Wickerhamomyces anomalus. The assay is described as follows: Antimicrobial susceptibility of Pichia anomala from nosocomial fungemia patient assessed as percent susceptible isolates at 8 ug/ml by CLSI method. Summed up: as §4
For assay [22], the system named is Wickerhamomyces anomalus. The assay is described as follows: Antimicrobial susceptibility of Pichia anomala from nosocomial fungemia patient assessed as percent susceptible isolates at 8 ug/ml by EUCAST method. Summed up: as §3
Assay [23] has as its system Wickerhamomyces anomalus. The assay is described as follows: Antimicrobial susceptibility of Pichia anomala from nosocomial fungemia patient assessed as percent susceptible isolates at 16 ug/ml by EUCAST method. The method in brief: as §3
Assay [24] concerns Wickerhamomyces anomalus. The assay is described as follows: Antimicrobial susceptibility of Pichia anomala from nosocomial fungemia patient assessed as percent susceptible isolates at 2 ug/ml by CLSI method. The method in brief: as §4

As to `CCC(C)n1ncn(-c2ccc(N3CCN(c4ccc(OCC5COC(Cn6cncn6)(c6ccc(Cl)cc6Cl)O5)cc4)CC3)cc2)c1=O` (stereo not given) [ITRACONAZOLE], the Activity in the assay on Wickerhamomyces anomalus [1] worked out at 0%; with Wickerhamomyces anomalus [2], 1.7%; in the assay on Wickerhamomyces anomalus [3] it was 98.2%; in the assay on Wickerhamomyces anomalus [4], 91.2%; with Wickerhamomyces anomalus [5], 36.2%; with Wickerhamomyces anomalus [6], 39.5%. Also, the Activity is 39.6% in the assay on Wickerhamomyces anomalus [7]; 36.1% in the assay on Wickerhamomyces anomalus [9]; 100% in the assay on Wickerhamomyces anomalus [10]; 0% in the assay on Wickerhamomyces anomalus [11]; 100% in the assay on Wickerhamomyces anomalus [12]; 7% with Wickerhamomyces anomalus [16]. Further, the “Cumulative percent of isolates inhibited” value in the assay on Wickerhamomyces anomalus [8] was 96.5%; in the assay on Wickerhamomyces anomalus [13] it was 12%; in the assay on Wickerhamomyces anomalus [14] it was 74.1%; in the assay on Wickerhamomyces anomalus [15], 0%.

As to `C[C@@H]1[C@H](O)[C@@H](C)/C=C/C=C/C=C/C=C/C=C/C=C/C=C/[C@H](O[C@@H]2O[C@H](C)[C@@H](O)[C@H](N)[C@@H]2O)C[C@@H]2O[C@](O)(C[C@@H](O)C[C@@H](O)[C@H](O)CC[C@@H](O)C[C@@H](O)CC(=O)O[C@H]1C)C[C@H](O)[C@H]2C(=O)O` [AMPHOTERICIN B], the Activity in the assay on Wickerhamomyces anomalus [1] worked out at 0%; with Wickerhamomyces anomalus [2] it was 0%; in the assay with Wickerhamomyces anomalus [3] it was 94.7%; with Wickerhamomyces anomalus [4] it was 55.1%; in the assay on Wickerhamomyces anomalus [5], 100%; in the assay on Wickerhamomyces anomalus [6] it was 15.5%. For the same molecule, the Activity with Wickerhamomyces anomalus [7] is 100%; in the assay with Wickerhamomyces anomalus [9], 12%; in the assay with Wickerhamomyces anomalus [10], 100%; in the assay on Wickerhamomyces anomalus [11], 0%; with Wickerhamomyces anomalus [12], 100%; with Wickerhamomyces anomalus [16], 0%. For the same molecule, the “Cumulative percent of isolates inhibited” value with Wickerhamomyces anomalus [8] is 88%; with Wickerhamomyces anomalus [13], 0%; with Wickerhamomyces anomalus [14] it was 36%; in the assay on Wickerhamomyces anomalus [15], 0%.

As to `C[C@@H](c1ncncc1F)[C@](O)(Cn1cncn1)c1ccc(F)cc1F` [VORICONAZOLE], the Activity was determined as 0% in the assay with Wickerhamomyces anomalus [1]; 0% in the assay on Wickerhamomyces anomalus [2]; 100% in the assay on Wickerhamomyces anomalus [4]; 100% with Wickerhamomyces anomalus [5]; 65.5% in the assay with Wickerhamomyces anomalus [6]; 100% in the assay with Wickerhamomyces anomalus [7]. In addition, the Activity in the assay on Wickerhamomyces anomalus [9] worked out at 39.6%; with Wickerhamomyces anomalus [11], 3.4%; with Wickerhamomyces anomalus [16], 29.3%. For the same molecule, the “Cumulative percent of isolates inhibited” value was found to be 100% in the assay on Wickerhamomyces anomalus [8], 18.9% with Wickerhamomyces anomalus [13], 96.5% in the assay on Wickerhamomyces anomalus [14] and 3.4% with Wickerhamomyces anomalus [15].

As to `CC[C@H](C)C[C@H](C)CCCCCCCCC(=O)N[C@H]1C[C@@H](O)[C@@H](NCCN)NC(=O)[C@@H]2[C@@H](O)CCN2C(=O)[C@H]([C@H](O)CCN)NC(=O)[C@H]([C@H](O)[C@@H](O)c2ccc(O)cc2)NC(=O)[C@@H]2C[C@@H](O)CN2C(=O)[C@H]([C@@H](C)O)NC1=O` [CASPOFUNGIN], the Activity was found to be 0% with Wickerhamomyces anomalus [1]; 0% in the assay with Wickerhamomyces anomalus [2]; 100% in the assay with Wickerhamomyces anomalus [5]; 100% in the assay with Wickerhamomyces anomalus [6]; 100% in the assay on Wickerhamomyces anomalus [7]; 84.5% in the assay on Wickerhamomyces anomalus [9]. Further, the Activity is given as 12% in the assay on Wickerhamomyces anomalus [11] and 70.6% in the assay with Wickerhamomyces anomalus [16]. The “Cumulative percent of isolates inhibited” value with Wickerhamomyces anomalus [13] is listed as 17.2%; with Wickerhamomyces anomalus [14] it was 100%; with Wickerhamomyces anomalus [15] it was 1.7%.

For the molecule `OC(Cn1cncn1)(Cn1cncn1)c1ccc(F)cc1F` [FLUCONAZOLE], the Activity in the assay on Wickerhamomyces anomalus [1] is on record as 0%; in the assay with Wickerhamomyces anomalus [17], 22.4%; in the assay with Wickerhamomyces anomalus [18], 100%; in the assay with Wickerhamomyces anomalus [19], 55.1%; in the assay with Wickerhamomyces anomalus [20], 56.8%; in the assay on Wickerhamomyces anomalus [2], 0%. For the same molecule, the Activity with Wickerhamomyces anomalus [3] came out at 0%; with Wickerhamomyces anomalus [21] it was 93%; in the assay on Wickerhamomyces anomalus [4] it was 0%; in the assay on Wickerhamomyces anomalus [5], 96.6%; in the assay on Wickerhamomyces anomalus [6], 0%; in the assay with Wickerhamomyces anomalus [7], 93%. The Activity in the assay with Wickerhamomyces anomalus [22] was determined as 96.5%; in the assay with Wickerhamomyces anomalus [23], 100%; with Wickerhamomyces anomalus [24] it was 15.5%; in the assay on Wickerhamomyces anomalus [9], 0%; in the assay with Wickerhamomyces anomalus [10] it was 0%; in the assay on Wickerhamomyces anomalus [11], 0%. For the same molecule, the Activity in the assay with Wickerhamomyces anomalus [12], with Wickerhamomyces anomalus [13], with Wickerhamomyces anomalus [14], with Wickerhamomyces anomalus [15] and in the assay on Wickerhamomyces anomalus [16] was 0% throughout. In the assay with Wickerhamomyces anomalus [8], the “Cumulative percent of isolates inhibited” value was 0%.
